Compound activity: PubChem, several laboratories
Rad51 HR inh = blocks human Rad51 in homologous recombination; AID 1385; Q06609; hit rate 0.085% among 200,000; inhibition, % at 10 µM; hRad51 DNA strand exchange, fluorescence dequenching;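 active = inhibition above 40% at the single screening dose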;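 also: 0% = DMSO control wells and 100% = blanks with heterologous ssDNA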
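System: human Rad51 nucleoprotein filaments preassembled on unlabelled ssDNA. Reagent: labelled 47-mer dsDNA for strand exchange. Schedule: 30-min compound preincubation and 15-min exchange, both room temperature. Measured by: FRET fluorescence dequenching, excitation 485 nm, emission 520 nm. Read-out: Fluorescence-based percent inhibition, control- and blank-normalised. Benchmarks: plate controls and plate blanks.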
KCC2 mod = modulates chloride dependent transport by human KCC2. Q9H2X9. hit rate 2.2% among 190,000. B-score of Tl+ flux slope (higher = more flux/activation; lower = inhibition) at 10 µM. KCC2 cells, thallium flux FluoZin-2 fluorescence;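 active = thallium flux slope and its plate-corrected score both differing from the plate sample mean at a set confidence after two filtering rounds, in either direction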;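 also: slope of fluorescence scaled to starting intensity during 10 to 20 s after thallium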
Target sequence (Q9H2X9 whole entry, looked up): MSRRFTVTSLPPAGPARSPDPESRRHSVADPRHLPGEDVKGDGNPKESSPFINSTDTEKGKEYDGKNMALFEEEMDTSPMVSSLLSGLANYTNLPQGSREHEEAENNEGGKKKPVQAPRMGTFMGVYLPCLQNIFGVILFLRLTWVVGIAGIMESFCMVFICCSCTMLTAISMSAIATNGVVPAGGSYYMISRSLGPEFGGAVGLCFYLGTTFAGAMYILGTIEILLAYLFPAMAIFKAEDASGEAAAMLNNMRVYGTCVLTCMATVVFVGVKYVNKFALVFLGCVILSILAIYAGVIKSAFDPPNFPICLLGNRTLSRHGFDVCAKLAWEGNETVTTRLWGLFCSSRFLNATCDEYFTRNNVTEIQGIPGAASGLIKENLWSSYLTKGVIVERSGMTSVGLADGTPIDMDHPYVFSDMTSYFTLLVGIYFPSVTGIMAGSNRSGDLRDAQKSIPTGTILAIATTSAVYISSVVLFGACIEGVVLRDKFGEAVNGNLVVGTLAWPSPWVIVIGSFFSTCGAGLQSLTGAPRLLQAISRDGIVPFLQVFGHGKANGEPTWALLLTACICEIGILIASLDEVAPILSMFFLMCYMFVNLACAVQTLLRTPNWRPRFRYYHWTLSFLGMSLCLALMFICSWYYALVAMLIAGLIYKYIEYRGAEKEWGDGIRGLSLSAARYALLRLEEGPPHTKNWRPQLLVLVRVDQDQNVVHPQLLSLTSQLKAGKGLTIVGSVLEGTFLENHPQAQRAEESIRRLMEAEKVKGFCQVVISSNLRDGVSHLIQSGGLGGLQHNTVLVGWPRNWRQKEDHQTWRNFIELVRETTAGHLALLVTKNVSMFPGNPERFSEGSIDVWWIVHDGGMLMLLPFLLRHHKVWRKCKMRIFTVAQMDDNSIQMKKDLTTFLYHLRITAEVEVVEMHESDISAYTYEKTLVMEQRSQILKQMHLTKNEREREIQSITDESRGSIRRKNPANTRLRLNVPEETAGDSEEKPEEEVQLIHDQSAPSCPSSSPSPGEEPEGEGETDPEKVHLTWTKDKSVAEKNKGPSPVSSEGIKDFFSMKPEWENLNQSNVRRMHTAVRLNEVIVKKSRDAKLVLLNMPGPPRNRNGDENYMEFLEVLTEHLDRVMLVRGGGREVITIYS
CHT PAM = allosteric activators of human choline transporter CHT; AID 488977; B-score at 10 µM; Q9GZV3; CHT-expressing cells, membrane potential dye, choline EC20; stronger effect = higher value; LV-AA mutant CHT in HEK293 cells; hit rate 0.49% among 310,000;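 active = initial fluorescence not abnormally high and integrated response B-score, plate-corrected, over 3 SD above library mean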
CHT block = inhibits the human high affinity choline transporter; Q9GZV3; CHT-expressing cells, membrane potential dye, choline response; stronger effect = lower value; B-score at 10 µM; hit rate 0.86% among 310,000;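 active = B-score over 3 SD under the library average, and starting fluorescence ratio not unusually high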;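 also: choline stimulus applied at its EC90 after an EC20 pre-addition; B-score computed on integrated fluorescence ratio after choline addition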
KCC2 sec1 = confirmation of human KCC2 transport modulators | AID 1713 | normalised thallium flux (F/F0 slope) at 10 µM | hit rate 15% among 3,700 | HEK293-KCC2, thallium flux, FluoZin2 fluorescence; stronger effect = higher value | shares compounds with KCC2 mod;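 active = thallium flux slope above the same plate's solvent-only control mean plus 3 SD; inconclusive = the two replicate wells disagree; inactive = no significant difference from solvent-only control wells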
KCC2 bumet counter = thallium flux persisting under bumetanide in KCC2 cells, counter-screen secondary assay; shares compounds with KCC2 mod; HEK293-KCC2 + bumetanide/ouabain, thallium flux FluoZin2; stronger effect = higher value; normalized thallium flux at 10 µM; hit rate 49% among 3,700;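 active = thallium entry rate above the same plate's blocked-transporter control wells by more than 3 SD; inconclusive = the two repeat wells disagree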;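 also: raw slope of fluorescence over initial fluorescence between 10 and 20 s after thallium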
KCC2 sec2 = KCC2 (human) modulation, second secondary assay | HEK293-KCC2, thallium flux FluoZin2 fluorescence; actives lie on both sides; F/F0 rise rate, 10–20 s post-thallium | normalized thallium flux at 10 µM | shares compounds with KCC2 mod | hit rate 23% among 3,700;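 active = thallium flux slope more than 3 SD above or below the plate's solvent-only control mean, mostly below; inconclusive = the two repeat wells disagreed; inactive = no significant shift from solvent-only controls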;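 also: raw slope with 0.1% DMSO as baseline and bumetanide as block control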
HEK293 Tl flux = parental HEK flux effect, counter-screen. shares compounds with KCC2 mod. HEK293 parental cells, thallium flux FluoZin2, ouabain; baseline-ratio fluorescence slope, 10–20 s after thallium. thallium flux rate (normalised fluorescence) at 10 µM. hit rate 46% among 3,700;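 active = thallium flux rate significantly above the same plate's solvent-only control wells, beyond their mean plus 3 SD; inconclusive = the two replicate wells gave conflicting results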
KCC2 ouabain = confirmation of human KCC2 modulators with ouabain; shares compounds with KCC2 mod; hit rate 48% among 3,700; HEK293-KCC2, thallium flux FluoZin2 fluorescence; bidirectional: low = inhibitor, high = activator; raw Tl+ flux slope (below DMSO = inhibition, above = activation) at 10 µM;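 active = thallium flux slope beyond 3 SD from same-plate DMSO control mean in most replicates, usually higher, sometimes lower; inconclusive = repeat tests gave conflicting results; inactive = no significant difference from controls in most replicates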;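 also: slope of initial-normalized fluorescence between seconds 10 and 20 after thallium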
HEK counter2 = acts in parental HEK cells, second KCC2 counter-screen | shares compounds with KCC2 mod | HEK293 parental, thallium flux FluoZin-2 fluorescence slope | thallium flux slope at 10 µM | hit rate 33% among 3,700;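 active = thallium flux slope above the same plate's solvent-control mean plus 3 SD in both duplicate wells; inconclusive = duplicate wells that disagreed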;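 also: run without ouabain in cells lacking the KCC2 cotransporter; slope of fluorescence scaled to its starting value between 10 and 20 s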
* marks the source's active call; other numbers are inactive results. This is a sample that favours compounds with a hit; in the whole collection about 2.6% have one here.

For S=C(Nc1ccccc1)Nc1nc2ccccc2n1CCOc1ccccc1 the results were Rad51 HR inh 6, KCC2 mod 29*, CHT PAM inactive, CHT block inactive, KCC2 sec1 0.011*, KCC2 bumet counter 0.059*, KCC2 sec2 0.029, HEK293 Tl flux 0.017*, KCC2 ouabain 0.036* and HEK counter2 inconclusive.
`Cc1nnc(C)n1/N=C/c1cc(Br)ccc1O` gave Rad51 HR inh -1, CHT PAM inactive and CHT block inactive.
O=C(NCc1ccccn1)C(=O)Nc1nc(C23CC4CC(CC(C4)C2)C3)cs1 was read as Rad51 HR inh -13, KCC2 mod 16*, CHT PAM inactive, CHT block inactive, KCC2 sec1 0.012, KCC2 bumet counter 0.014*, KCC2 sec2 0.034, HEK293 Tl flux 0.026*, KCC2 ouabain 0.026* and HEK counter2 0.015*.
Screening COc1ccccc1NC(=O)CSc1nnnn1Cc1ccccc1 returned Rad51 HR inh 4, CHT PAM inactive and CHT block inactive.
COc1ccc(S(=O)(=O)NCC2CCCN(C(=O)c3sccc3C)C2)cc1 (stereo not drawn) was read as Rad51 HR inh -11, KCC2 mod 1.5, CHT PAM inactive and CHT block inactive.
Screening C=CCn1c(Cc2cccs2)nnc1SCC(=O)c1ccc2ccccc2c1 returned Rad51 HR inh 6, KCC2 mod -5.9*, CHT PAM inactive, CHT block inactive, KCC2 sec1 0.0091, KCC2 bumet counter inconclusive, KCC2 sec2 0.027*, HEK293 Tl flux 0.0065, KCC2 ouabain 0.014* and HEK counter2 0.01.
`c1cc2c(cc1-c1csc(NNC3=NCCCCC3)n1)OCCO2` gave Rad51 HR inh -16, KCC2 mod 3.6*, CHT PAM inactive, CHT block inactive, KCC2 sec1 0.0075, KCC2 bumet counter 0.0055, KCC2 sec2 0.034, HEK293 Tl flux 0.008, KCC2 ouabain 0.019 and HEK counter2 0.011.
For CCOC(=O)c1c2c([nH]c(=S)c1C#N)CCCC2 the results were Rad51 HR inh -5, KCC2 mod 11*, CHT PAM inactive, CHT block inactive, KCC2 sec1 0.011, KCC2 bumet counter 0.011*, KCC2 sec2 0.033, HEK293 Tl flux inconclusive, KCC2 ouabain inconclusive and HEK counter2 0.012.
COc1ccc(C)cc1NC(=O)CCNC(=O)c1ccco1 was read as CHT PAM inactive and CHT block inactive.
`CC(Oc1ccc(Cl)cc1Cl)c1ccnc(N)n1` (stereo not drawn) gave Rad51 HR inh 5, KCC2 mod -2.9*, CHT PAM inactive, CHT block inactive, KCC2 sec1 0.0076, KCC2 bumet counter 0.0046, KCC2 sec2 0.028, HEK293 Tl flux 0.007, KCC2 ouabain 0.018 and HEK counter2 0.0094.
For Cc1cccc(N(CC(=O)NC2CCCCC2)C(=O)CCC(=O)Nc2nccs2)c1 the results were CHT PAM inactive and CHT block inactive.
`O=C1/C(=C/c2cccs2)SC(=S)N1NS(=O)(=O)c1ccccc1` gave Rad51 HR inh 1, KCC2 mod 8.8*, CHT PAM inactive, CHT block inactive, KCC2 sec1 0.014*, KCC2 bumet counter 0.029*, KCC2 sec2 0.036, HEK293 Tl flux 0.016*, KCC2 ouabain 0.026 and HEK counter2 0.014*.
`O=C(NNC1=C(C(=O)C(F)(F)F)CCC1)c1ccccc1Cl` gave Rad51 HR inh 5, KCC2 mod 2.8, CHT PAM inactive and CHT block inactive.
Cc1cc(C)c(S(=O)(=O)c2ccc(Cl)cc2C)c(Cl)n1 was read as KCC2 mod -1.2, CHT PAM inactive and CHT block inactive.
For CS/C(=C\[N+](=O)[O-])Nc1ccc(OC(F)(F)F)cc1 the results were Rad51 HR inh 7, KCC2 mod -4.2*, CHT PAM inactive, CHT block inactive, KCC2 sec1 0.0076, KCC2 bumet counter inconclusive, KCC2 sec2 0.025*, HEK293 Tl flux inconclusive, KCC2 ouabain 0.014* and HEK counter2 0.012.
Cc1ccc(/C=N/n2c(C3CCCCC3)n[nH]c2=S)s1 was read as Rad51 HR inh 10, KCC2 mod 7.3*, CHT PAM inactive, CHT block inactive, KCC2 sec1 0.011, KCC2 bumet counter 0.022*, KCC2 sec2 0.033, HEK293 Tl flux 0.011*, KCC2 ouabain 0.027 and HEK counter2 inconclusive.
For Cc1ccc(-c2csc(N/N=C/c3ccco3)n2)c(C)c1 the results were Rad51 HR inh 12, KCC2 mod -1.2, CHT PAM inactive and CHT block inactive.
For O=C(COc1ccc(/C=N/NC(=O)c2cc3ccccc3o2)cc1Br)Nc1ccccc1 the results were Rad51 HR inh -6, KCC2 mod 0.23, CHT PAM inactive and CHT block inactive.
`CC(=O)N1c2ccc(S(=O)(=O)N3CCC(C(=O)Nc4cccc(F)c4)CC3)cc2CC1C` (stereo not drawn) gave CHT PAM inactive and CHT block inactive.
For CCOc1ccc(-c2noc(CCCC(=O)NC3CCCC3)n2)cc1OC the results were CHT PAM inactive and CHT block inactive.
`O=C(NC1CCCC1)C(c1ccccc1F)N(C(=O)Cc1cccs1)c1ccc2c(c1)OCCO2` (stereo not drawn) gave KCC2 mod -2.3, CHT PAM inactive and CHT block inactive.
CS(=O)(=O)N1CCN(c2ccccc2NC(=S)NC(=O)c2ccco2)CC1 was read as CHT PAM inactive and CHT block inactive.
`CCN(C(=S)NC(=O)CCc1ccccc1)c1ccccc1` gave Rad51 HR inh 0, KCC2 mod 4.7*, CHT PAM inactive, CHT block inactive, KCC2 sec1 inconclusive, KCC2 bumet counter 0.051*, KCC2 sec2 0.034, HEK293 Tl flux 0.017*, KCC2 ouabain 0.042* and HEK counter2 0.013*.
